E coli WT exp = blocks growth of wild type E. coli BW25113; OD600 absorbance; growth inhibition, % at 100 µM; actives 0.15% (n = 98,000); AID 710;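 active = growth inhibition above about 50% at one test dose, limit read from the data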;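 also: growth measured after 20 h incubation at 37 °C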
Fibroblast inh = blocks proliferation of human lung fibroblasts. LL 47 human lung fibroblast viability, ATP luminescence; active compounds read low. viability, % at 10 µM. actives 1.1% (n = 85,000);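 active = viability at or below 50% in the single dose screen; inactive = viability above 50%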;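 also: compound exposure lasted 72 h before the ATP readout; 100% = median luminescence of untreated cell-only wells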
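Test system: LL 47 human lung fibroblasts / Quantity: 1,150 cells in each well / Medium: IMEM growth medium with 15% fetal bovine serum / Incubation: 72 h compound exposure at 37 °C after overnight plating / Detection: CellTiter-Glo luminescence measuring cellular ATP / Read-out: % viability versus median cells-only luminescence / Benchmarks: cell-only wells, no compound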
HUVEC inhibit = inhibitors of human endothelial cell proliferation; HUVEC proliferation, CellTiter-Glo luminescence, 72 h; active compounds read low; viability, % at 10 µM (by protocol); actives 1.1% (n = 86,000); AID 648;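 active = viability at or below 30%; inactive = viability above 30%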;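 also: 100% = median luminescence of DMSO-only cell control wells on each plate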
H69AR growth 86K = blocks growth of human H69AR lung tumor cells; actives 6% (n = 85,000); AID 598; viability, % at 10 µM; H69AR lung tumor viability, ATP luminescence, 72 h; active compounds read low;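 active = viability at or below 40%; inactive = viability above 40%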;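 also: multidrug resistant small cell line overexpressing MRP-1 efflux transporter; 100% = mean luminescence of untreated control wells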
Ecoli tolC = growth inhibitors of E. coli BW25113 tolC mutant. OD615. growth inhibition, % at 10 µM (by protocol). actives 2.2% (n = 65,000);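 active = growth inhibition at or above a cutoff equal to the mean over every tested compound plus 3 SD, cut at about 60% in these data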;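 also: growth measured after 20 h incubation at 37 °C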
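test system = E. coli BW25113 ΔtolC::kan bacteria | medium = LB with kanamycin 50 µg/mL | signal = OD at 615 nm | schedule = 37 °C, 20 h exposure | evaluation = % inhibition of E. coli growth | compound dosing = one dose of 10 µM final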
Jurkat viability = cytotoxic compounds reducing Jurkat cell viability; Jurkat E6.1 viability, ATP luminescence, 48 h; inhibition, % at 4 µM; actives 1.2% (n = 56,000);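 active = inhibition above the mean inhibition of all tested compounds plus 3 SD, cut at about 28% in these data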
Numbers without * were called inactive; · = no result shown. This is a sample that favours compounds with a hit; in the whole collection about 6.4% have one here.

SMILES	E coli WT exp	Fibroblast inh	HUVEC inhibit	H69AR growth 86K	Ecoli tolC	Jurkat viability
CCn1c(Cn2nnc(-c3ccccc3)n2)nnc1SCc1ccc(Cl)c(Cl)c1	-30	106	83	59	73*	-7
CCCCCSc1nnc(-c2cc(Br)ccc2N)c(=O)[nH]1	5	102	99	88	100*	4
CC1(C)C2CCC13CS(=O)(=O)N[C@@H]3C2 (some centres not stated)	5	99	97	98	-9	-1
C=CCn1c(-c2cccn(Cc3ccc(Cl)cc3Cl)c2=O)n[nH]c1=S	-1	·	·	·	·	·
Cn1cc(/C=N/n2cnc3sc4c(c3c2=O)CCCC4)c2ccccc21	-8	90	78	26*	35	5
CCOC(=O)N1CCN(C(=O)c2cc3cc(Br)ccc3oc2=O)CC1	2	102	95	93	1	1
Cc1ccc(-n2c(C)cc(C(=S)N3CCOCC3)c2C)cc1C	3	·	·	·	·	·
COc1ccccc1-c1nnc(NC(=O)c2ccccc2F)o1	7	88	96	1.9*	1	-4
Cc1ccc(N2C(N)=C(C#N)C(c3cccnc3)C3=C2CCCC3=O)cc1 (configuration not stated)	-9	93	90	30*	-8	8
Nc1nnnn1/N=C/c1cccc(Oc2ccccc2)c1	-2	94	98	93	18	·
CC1(C)Cc2cccc(OCC(=O)Nc3cc(C(F)(F)F)ccc3N3CCOCC3)c2O1	-3	86	91	88	·	·
CCOC(=O)C1CCN(C(=O)Nc2ccc3nc(-c4ccco4)c(-c4ccco4)nc3c2)CC1	-15	93	75	38*	14	·
Cc1c(C)n(C(=O)CN2CCN(c3ccccc3)CC2)c2ccccc12	-16	112	109	96	·	·
Cc1c(C(=O)Nc2nccs2)sc2nc(-c3cccs3)cc(C(F)(F)F)c12	-16	68	45	36*	·	·
O=C(c1nn(Cc2ccccc2)c(=O)c2ccccc12)N1CCN(C/C=C/c2ccccc2)CC1	-1	90	66	31*	·	·
CCc1ccc(C(C(=O)NC2CCCCC2)N(C(=O)CNC(=O)c2ccco2)c2cccnc2)cc1 (configuration not stated)	·	105	97	93	·	·
O=C(CSc1oc(-c2ccc(F)cc2)nc1S(=O)(=O)c1ccc(F)cc1)NCC1CCCO1 (configuration not stated)	-15	14*	61	49	2	·
COc1ccccc1NC(=O)Cn1nc(-c2ccc(Cl)cc2)c2ccccc2c1=O	-10	105	89	35*	·	·
Cc1sc(NC(=O)CSc2nnnn2C2CCCCC2)c(C#N)c1C	3	·	·	·	·	·
Nc1nnnn1/N=C/c1cccc(OCc2ccccc2Cl)c1	·	88	17*	72	·	·
Cn1c(=O)n(C)c2cc(NC(=O)CCl)ccc21	12	42*	54	1.5*	·	·
CCOc1cc2[nH]c(=S)n(CCOC)c(=O)c2cc1OCC	2	90	101	100	4	·
Cn1ccnc1SCC(=O)Nc1cc(C(F)(F)F)ccc1N1CCOCC1	-1	·	·	·	·	·
CC(C)(C)c1ccc(S(=O)(=O)N2CCC(c3nc4ccc(Cl)cc4[nH]3)CC2)cc1	·	85	67	35*	·	·
COc1ccc(Cn2nnnc2CN(Cc2cc3ccc(C)cc3[nH]c2=O)C2CCCC2)cc1	-12	92	100	63	6	-6
SMILES	E coli WT exp	Fibroblast inh	HUVEC inhibit	H69AR growth 86K	Ecoli tolC	Jurkat viability
O=C(COC(=O)CCc1nc2ccccc2s1)Nc1cccc(S(=O)(=O)N2CCOCC2)c1	5	110	100	99	·	·
Cc1ccc(-c2nnc(Sc3nc4ccccc4o3)c3ccccc23)cc1	-14	·	·	·	·	·
Fc1ccccc1Cc1nnc2n1N=C(c1ccc(Cl)cc1)CS2	-9	107	113	94	·	·
CCCCN(CC)S(=O)(=O)c1ccc(C(=O)Nc2nnc(COC)o2)cc1	5	99	76	42	88*	6
CCCC(=O)N1CCN(c2ccc(NC(=O)c3cc4ccccc4o3)cc2Cl)CC1	-6	16*	2.1*	13*	50	19
Cc1nn2c(-c3cccc(NC(=O)CSc4nc5ccccc5o4)c3)nnc2c2ccccc12	-8	109	72	9.6*	28	-3
Cc1nnc(SCC(=O)Nc2ccc(N3CCOCC3)cc2)o1	4	103	95	79	-11	0
Cc1sc(NC(=O)c2ccccc2)c(C(=O)NCCN(C)C)c1C	6	·	·	·	·	·
COc1ccc2c(c1)c1ncnc(N3CCN(Cc4ccc5c(c4)OCO5)CC3)c1n2C	-1	91	64	28*	46	2
CCOC(=O)c1ccc(Nc2ncnc3ccc(C)cc23)cc1	-2	115	61	84	·	·
CCCc1nc(S(=O)(=O)Cc2ccc(Cl)cc2Cl)n[nH]1	0	99	96	86	6	-8
COc1ccc(NC(=O)N2CCCC(c3nc(-c4ccc(C(C)C)cc4)no3)C2)cc1 (configuration not stated)	-10	88	73	86	62*	13
Nc1nc2n(n1)C(c1c(F)cccc1Cl)CC(c1ccc(F)cc1)N2 (configuration not stated)	7	93	99	94	-2	-9
CCOC(=O)Cc1csc(NC(=O)c2csc3c2CCCC3)n1	-36	107	103	83	64*	-4
CC(=O)N(C)c1ccc(NC(=O)c2cnn(C)c2)cc1	-2	110	96	96	-9	·
CC1(C)CC(=O)C(C=Nc2ccc(Cl)cn2)=C(O)C1	1	91	96	103	-7	·
COc1cccc(C2(O)CCN(C(=O)C3CCC3)CC2)c1	-4	118	99	100	-9	4
O=C(NCc1ccco1)c1sc(=S)n2c1[nH]c(=O)c1ccccc12	11	102	92	88	100*	·
COc1ccccc1-n1cnc2cc(NCc3ccco3)ccc21	14	54	64	23*	37	58*
N#Cc1nn(-c2ccccc2)nc1N1CCCCC1	-3	88	92	91	-1	1
CCN(CC)S(=O)(=O)c1ccc(C(=O)NCc2cccs2)cc1	9	·	·	·	·	·
O=C(CCc1ccccc1)Nc1ccc(Cl)cn1	2	57	53	30*	-3	78*
CCCCC1CCC(/C(N)=N/O)CC1 (configuration not stated)	22	·	85	27*	4	16
N#CC1=C(SCC(=O)NC23CC4CC(CC(C4)C2)C3)NC(=O)C(C#N)C12CCCCC2 (configuration not stated)	-6	80	56	9.1*	86*	3
CCOc1ccc(CN(C(=O)c2oc3cc(C)ccc3c2C)C2CCS(=O)(=O)C2)cc1 (configuration not stated)	-6	86	50	11*	·	·
COc1ccc(-c2[nH]c(-c3ccccc3)nc2SCC(=O)NCc2ccco2)cc1OC	-10	91	86	76	·	·
